Laboratory results as given in ChEMBL document CHEMBL3112561, “Small molecule disruptors of the glucokinase-glucokinase regulatory protein interaction: 2. Leveraging structure-based drug design to identify analogues with improved pharmacokinetic profiles” (J Med Chem, 2014).

Columns and labels:
[1] = Mean residence time in C57Bl6 mouse at 10 mg/kg, po; assay type: ADME, organism-based; design: dose 10 mg/kg, route oral; conditions: in vivo
In short: (§1)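 Oral PK at 10 mg/kg in 1% Tween 80, 2% HPMC, 97% water, […]; mean residence time from plasma profile.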

[2] = Mean residence time in rat at 10 mg/kg, po; assay type: ADME, organism-based; design: dose 10 mg/kg, route oral; conditions: in vivo; in short: as §1
Plasma [3] = test: Unbound plasma concentration in insulin-resistant db/db mouse at 30 mg/kg, po measured at 6 hrs; assay type: ADME, organism-based; design: dose 30 mg/kg, route oral; conditions: in vivo
In short: (§2)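 Fed db/db mice dosed orally (10, 30, 100 mg/kg) in 2% HPMC/1% Tween 80 vehicle, pH 2.2 (MSA), gavaged at 9:00 AM. A 15 μL whole-blood sample taken at 6 h post-dose for drug exposure, reported as unbound plasma concentration.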

[4] = Oral bioavailability in C57Bl6 mouse at 10 mg/kg; assay type: ADME, organism-based; conditions: in vivo
[5] = Volume of distribution at steady state in rat at 2 mg/kg, iv; assay type: ADME, organism-based; design: dose 2 mg/kg, route intravenous; conditions: in vivo, read-out: Vdss
In short: (§3)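 Intravenous PK at 2 mg/kg in 100% DMSO; steady-state volume of distribution derived from plasma profile.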

Plasma [6] = test: Unbound plasma concentration in insulin-resistant db/db mouse at 10 mg/kg, po measured at 6 hrs; assay type: ADME, organism-based; design: dose 10 mg/kg, route oral; conditions: in vivo; in short: as §2
[7] = Volume of distribution at steady state in C57Bl6 mouse at 2 mg/kg, iv; assay type: ADME, organism-based; design: dose 2 mg/kg, route intravenous; conditions: in vivo, read-out: Vdss; in short: as §3
Plasma [8] = test: Unbound plasma concentration in insulin-resistant db/db mouse at 100 mg/kg, po measured at 6 hrs; assay type: ADME, organism-based; design: dose 100 mg/kg, route oral; conditions: in vivo; in short: as §2
[9] = Oral bioavailability in rat at 10 mg/kg; assay type: ADME, organism-based; conditions: in vivo
Mus musculus [10] = test: Unbound maximum concentration in C57Bl6 mouse at 10 mg/kg, po; assay type: ADME, organism-based; design: dose 10 mg/kg, route oral; conditions: in vivo
Liver microsome [11] = test: Drug metabolism in rat liver microsomes assessed as oxidation of bicyclic morpholine ring; assay type: ADME
[12] = Ratio of EC50 for induction of GK translocation from nucleus to cytoplasm of mouse hepatocytes to ratio of unbound maximum concentration in C57Bl6 mouse; design: species or system Hepatocyte
[13] = target: T1, Glucokinase regulatory protein (Mus musculus, UniProt Q91X44); test: Induction of GK translocation from nucleus to cytoplasm of mouse hepatocytes preincubated for 20 mins followed by glucose challenge measured after 40 mins by Hoechst 33342 staining-based assay; assay type: cell-based, Hepatocyte
T1 sequence (Q91X44 whole entry): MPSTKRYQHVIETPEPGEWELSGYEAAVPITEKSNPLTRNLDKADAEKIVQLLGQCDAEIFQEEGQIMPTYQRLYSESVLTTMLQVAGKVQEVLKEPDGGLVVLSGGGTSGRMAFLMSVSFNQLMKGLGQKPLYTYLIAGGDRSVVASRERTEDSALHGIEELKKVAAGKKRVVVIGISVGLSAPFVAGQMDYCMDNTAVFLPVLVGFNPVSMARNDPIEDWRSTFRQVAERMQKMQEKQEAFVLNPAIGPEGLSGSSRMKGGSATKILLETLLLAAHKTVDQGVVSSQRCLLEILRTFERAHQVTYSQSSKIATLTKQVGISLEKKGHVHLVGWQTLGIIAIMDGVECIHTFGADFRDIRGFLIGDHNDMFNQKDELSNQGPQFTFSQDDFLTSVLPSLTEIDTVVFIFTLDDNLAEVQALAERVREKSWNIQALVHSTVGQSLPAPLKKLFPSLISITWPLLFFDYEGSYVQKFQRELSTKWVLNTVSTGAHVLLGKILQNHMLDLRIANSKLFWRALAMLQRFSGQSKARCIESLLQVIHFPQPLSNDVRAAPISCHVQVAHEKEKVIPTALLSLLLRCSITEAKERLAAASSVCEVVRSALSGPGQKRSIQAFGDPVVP

[14] = Intrinsic clearance in human liver microsomes at 1 uM after 30 mins in presence of NADPH; assay type: ADME; conditions: read-out: CLH
[15] = Clearance in rat at 2 mg/kg, iv; assay type: ADME, organism-based; design: dose 2 mg/kg, route intravenous; conditions: in vivo
Liver microsome [16] = test: Drug metabolism in human liver microsomes assessed as oxidation of bicyclic morpholine ring; assay type: ADME
Mus musculus [17] = test: Unbound maximum concentration in C57Bl6 mouse at 100 mg/kg, po; assay type: ADME, organism-based; design: dose 100 mg/kg, route oral; conditions: in vivo
[18] = Fraction unbound in rat plasma at 10 mg/kg, po by rapid equilibrium dialysis method; assay type: ADME, organism-based; design: dose 10 mg/kg, route oral
In short: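 Plasma fraction unbound measured by rapid equilibrium dialysis.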

| MRT [1] | MRT [2] | Cp(f) (Plasma [3]) | bioavailability [4] | Vd [5] | Cp(f) (Plasma [6]) | Vd [7] | Cp(f) (Plasma [8]) | bioavailability [9] | fCmax (Mus musculus [10]) | Drug metabolism (Liver microsome [11]) | EC50 [13] | microsomal CLint at 1 µM [14] | clearance [15] | Drug metabolism (Liver microsome [16]) | fCmax (Mus musculus [17]) | fraction unbound [18] | Structure (SMILES) | Ratio [12] |
| --- | --- | --- | --- | --- | --- | --- | --- | --- | --- | --- | --- | --- | --- | --- | --- | --- | --- | --- |
| 5.3 h | 4.6 h | 0.24 µM | 39% | 1.6 L/kg | 0.058 µM | 1 L/kg | 0.786 µM | 82% | 0.292 µM |  |  |  |  |  |  |  | CC#C[C@H]1CN(S(=O)(=O)c2ccc(N)nc2)CCN1c1ccc([C@@](C)(O)C(F)(F)F)cc1 |  |
|  | 4.4 h |  |  | 8.3 L/kg |  |  |  | 7% |  | Active | 1.79 µM | 353 µL/min/mg | 4.1 L/h/kg | Active | 0.032 µM | 0.037 | C[C@H]1COCCN1C[C@H]1CN(S(=O)(=O)c2cccs2)CCN1c1ccc([C@@](C)(O)C(F)(F)F)cc1 | 50 |
